Each structure is given as a SMILES string. Bounds are passed on as bounds.

This note sets out measurements from ChEMBL document CHEMBL1159098, “A new series of flavones, thioflavones, and flavanones as selective monoamine oxidase-B inhibitors” (Bioorg Med Chem, 2010).

The target of data set [1] is T1, Amine oxidase [flavin-containing] A (Homo sapiens, UniProt P21397).
T1 sequence (P21397 whole entry): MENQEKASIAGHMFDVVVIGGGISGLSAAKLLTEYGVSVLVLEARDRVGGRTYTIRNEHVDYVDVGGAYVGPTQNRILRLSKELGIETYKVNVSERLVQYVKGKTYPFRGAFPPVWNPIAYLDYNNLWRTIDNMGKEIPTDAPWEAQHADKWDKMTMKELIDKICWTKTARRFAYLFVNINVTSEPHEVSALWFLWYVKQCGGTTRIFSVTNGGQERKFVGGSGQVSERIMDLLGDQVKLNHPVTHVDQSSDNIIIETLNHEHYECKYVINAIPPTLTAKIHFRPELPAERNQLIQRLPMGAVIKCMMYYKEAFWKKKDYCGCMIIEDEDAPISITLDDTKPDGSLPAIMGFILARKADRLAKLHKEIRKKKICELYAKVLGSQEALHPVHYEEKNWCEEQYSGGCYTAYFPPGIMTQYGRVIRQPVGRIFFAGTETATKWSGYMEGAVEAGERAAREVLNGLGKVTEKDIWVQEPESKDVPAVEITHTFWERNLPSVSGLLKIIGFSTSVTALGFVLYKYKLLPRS
Description: Inhibition of human recombinant MAOA expressed in BTI-TN-5B1-4 cells at 500 uM before washing by centrifugation-ultrafiltration method. Conditions: BTI-TN-5B1-4, human; call rule not given here. The format is cell-based.

Data set [2] addresses T2, Amine oxidase [flavin-containing] B (Homo sapiens, UniProt P27338).
T2 sequence (P27338 whole entry): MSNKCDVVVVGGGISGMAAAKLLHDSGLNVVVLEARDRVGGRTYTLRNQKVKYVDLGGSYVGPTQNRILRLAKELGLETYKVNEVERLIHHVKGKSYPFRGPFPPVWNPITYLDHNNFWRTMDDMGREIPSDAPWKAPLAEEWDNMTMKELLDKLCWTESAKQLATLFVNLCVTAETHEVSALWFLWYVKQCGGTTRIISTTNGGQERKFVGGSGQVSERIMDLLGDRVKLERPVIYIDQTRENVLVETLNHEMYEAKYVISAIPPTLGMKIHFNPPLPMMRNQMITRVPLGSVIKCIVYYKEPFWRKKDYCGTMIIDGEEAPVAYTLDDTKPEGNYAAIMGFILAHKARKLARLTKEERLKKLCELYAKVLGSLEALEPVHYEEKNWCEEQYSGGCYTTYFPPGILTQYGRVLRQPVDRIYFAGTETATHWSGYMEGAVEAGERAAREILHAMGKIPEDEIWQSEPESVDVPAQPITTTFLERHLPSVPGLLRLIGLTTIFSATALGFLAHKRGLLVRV
The data set is described as follows: Inhibition of human recombinant MAOB expressed in BTI-TN-5B1-4 cells at 1 mM by para-tyramine oxidation assay. Conditions: bti-tn-5b1-4, 1000 µM. The format is cell-based.

Data set [3] deals with T1, Amine oxidase [flavin-containing] A. Description: Inhibition of human MAOA. The procedure, abridged: (§1)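 Recombinant human MAO-A or -B as microsomes from baculovirus-infected BTI-TN-5B1-4 insect cells, dosed to oxidize 165 pmol p-tyramine/min in controls (A 1.1 µg, B 7.5 µg protein). Preincubated with inhibitor 15 min at 37 °C in 0.05 M sodium phosphate pH 7.4. Started with 1 mM p-tyramine, 200 µM Amplex Red, 1 U/ml HRP (final). Resorufin fluorescence (ex 545/em 590 nm) read over 15 min at 37 °C, background subtracted.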

For data set [4], the target named is T2, Amine oxidase [flavin-containing] B. Description: Inhibition of human MAOB. The procedure, abridged:
as §1

Data set [5] addresses T1, Amine oxidase [flavin-containing] A. Description: Inhibition of human recombinant MAOA expressed in BTI-TN-5B1-4 cells at 100 uM by para-tyramine oxidation assay. The data set is classed as cell-based. Conditions: for inhibition (INH): human, bti-tn-5b1-4, 100 µM; for inhibition at 100 µM: BTI-TN-5B1-4, human.
For the next data set, the species on record is Homo sapiens. Description: Selectivity for human MAOB over human MAOA. The essentials:
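Selectivity index = IC50(hMAO-A)/IC50(hMAO-B), both from Amplex Red/p-tyramine fluorimetric assays on insect-cell recombinant enzymes.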

Data set [6] concerns the target T2, Amine oxidase [flavin-containing] B. The data set is classed as cell-based, BTI-TN-5B1-4.
Data set [7] shares this target. Description: Inhibition of human recombinant MAOB expressed in BTI-TN-5B1-4 cells at 100 nM before washing by centrifugation-ultrafiltration method. The format is cell-based. As to conditions: BTI-TN-5B1-4, human. The procedure, abridged: (§2)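 Recombinant hMAO-B was incubated with one concentration of inhibitor in 0.05 M sodium phosphate pH 7.4 for 15 min at 37 °C. One aliquot was kept at 4 °C unwashed. The rest was washed three times by 30 kDa ultrafiltration (9000g, 20 min, 4 °C) and resuspended in buffer.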

Data set [8] shares this target. The data set is described as follows: Inhibition of human recombinant MAOB expressed in BTI-TN-5B1-4 cells at 100 nM after repeated washing by centrifugation-ultrafiltration method. The format is cell-based. Conditions: BTI-TN-5B1-4, human. The essentials: as §2
A short description of data set [9]: Inhibition of human monoamine oxidase.
Data set [10] addresses T2, Amine oxidase [flavin-containing] B. Description: Inhibition of human recombinant MAOB expressed in BTI-TN-5B1-4 cells at 100 uM by para-tyramine oxidation assay. The format is cell-based. Conditions: for inhibition at 100 µM: BTI-TN-5B1-4, human.

As usually defined, the inhibition is the drop in the measured response relative to a control, in per cent. Turning to `O=C(NCCN1CCOCC1)c1ccc(Cl)cc1` [MOCLOBEMIDE], the inhibition at 500 µM in data set [1] was 84.8%. In data set [2], the “inhibition (INH)” value is “Not Active”. A word on the IC50: it is the concentration that inhibits the measured activity by half. Read a low IC50 as greater potency. Take `O=c1cc(-c2ccc(O)c(O)c2)oc2cc(O)cc(O)c12` [LUTEOLIN]: the IC50 in data set [3] came out at 4.9 µM; in data set [4], 59.7 µM. Consider `O=c1c(O)c(-c2ccc(O)c(O)c2)oc2cc(O)cc(O)c12` [QUERCETIN], for which the IC50 in [3] came to 2.8 µM; in data set [4], 90 µM. For `Cc1ccc2c(c1)OC(c1ccc(F)cc1)CC2=O` (racemic), the “inhibition (INH)” value in data set [5] is recorded as “Not Active”. In the data set filed under Homo sapiens, the Ratio IC50 is more than 769. The molecule further displayed an IC50 in [6] of 0.13 µM. For the same molecule, the inhibition at 0.1 µM in data set [7] amounted to 38.4%; in data set [8], 36.5%. With `O=C1c2c(O)cc(O)cc2O[C@H](c2ccc(O)cc2)[C@H]1O` [DIHYDROKAEMPFEROL], in [9], the IC50 was 153 µM. For the molecule `O=C1c2c(O)cc(O)cc2O[C@H](c2ccc(O)c(O)c2)[C@H]1O` [(+)-TAXIFOLIN], the half-maximal inhibitory concentration (IC50) in [9] is 155 µM. For the molecule `O=c1cc(-c2ccc(O)cc2)oc2cc(O)cc(O)c12` [APIGENIN], the IC50 in [3] was 1.7 µM; in [4], 12.8 µM.

Take `COc1ccc2c(=O)cc(-c3ccccc3)oc2c1` [7-METHOXYFLAVONE]: in data set [5], the “inhibition (INH)” value is listed as “Not Active”. The inhibition at 100 µM in data set [10] was 40%. For `COc1c(O)cc2oc(-c3ccc(O)c(O)c3)cc(=O)c2c1O` [EUPAFOLIN], the IC50 in data set [9] came out at 25 µM.

With `COc1cc(-c2cc(=O)c3c(O)c(OC)c(O)cc3o2)ccc1O` [JACEOSIDINE], the IC50 in data set [9] worked out at 19 µM. With `Cc1ccc2c(=O)cc(-c3ccc(F)cc3)oc2c1`, the “inhibition (INH)” value in data set [5] was “Not Active”. Moreover, the inhibition at 100 µM in [10] turned out to be 40%. Take `O=c1cc(-c2ccccc2)oc2ccccc12` [FLAVONE]: the inhibition at 100 µM in [5] was determined as 40%. Also, the “inhibition (INH)” value in data set [10] (human, bti-tn-5b1-4, 100 µM) is “Not Active”. For `O=c1cc(-c2ccc(F)cc2)oc2ccccc12`, the inhibition at 100 µM in [5] and in data set [10] was 40% in each case.
